ARNT TACC3 PPI = ARNT/TACC3 interaction disruption; Q9Y6A5; AID 623870; 390,000 tested, 0.66% active; AlphaScreen His-ARNT PAS-B/GST-TACC3 binding, luminescence; TACC3 fragment carries E629A point mutation; inhibition, % at 9.99 µM;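 active = mean inhibition of replicates at least 50% and at least half of replicates each reaching 50%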;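 note: 0% = complete ARNT plus TACC3 wells and 100% = ARNT alone without TACC3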
SR-BI DiI-HDL act = enhances SR-BI lipid uptake from DiI-HDL | CHO ldlA[mSR-BI] cells, DiI-HDL uptake fluorescence, 3 h; 100 = double the neutral-control signal | activation, % at 12.5 µM | 320,000 tested, 0.096% active;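 active = mean replicate activation of at least 60% and every replicate at or above 60%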;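 note: 0% = median plate neutral-control signal and 100% = twice that signal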
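Assay system: LDL receptor-deficient CHO ldlA cells overexpressing murine SR-BI / Medium: BSA-supplemented, HEPES-buffered Ham's F12, pH 7.4 / Probe or stimulus: DiI-labelled HDL at 10 µg/mL final / Timing: compound with DiI-HDL co-incubation, 3 h at 37 °C / Technique: bottom-read cell fluorescence after medium removal, ex 550/em 595 nm / Measure: HDL uptake via cellular fluorescence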
CAL PDZ FP-1 = CAL PDZ (human) peptide binding inhibition; 300,000 tested, 0.92% active; AID 602252; purified CAL PDZ, TMR-peptide fluorescence polarization, 1 h; inhibition, % at 24.9 µM; Q9HD26;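 active = mean inhibition of at least 30% with at least half of replicates also reaching 30%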;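 note: 0% = DMSO neutral control and 100% = excess unlabeled competitor peptide PRC23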
SR-BI DiI inh = mouse SR-BI HDL lipid transfer inhibition | ldlA[mSR-BI] CHO cells, DiI-HDL uptake fluorescence, 3 h | 320,000 tested, 0.96% active | inhibition, % at 12.5 µM | Q61009;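 active = mean replicate inhibition of at least 70% and a set share of replicates each scoring 70 or more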;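 note: 0% = median of neutral control wells and 100% = median of positive control wells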
Target sequence (Q61009 whole entry, looked up): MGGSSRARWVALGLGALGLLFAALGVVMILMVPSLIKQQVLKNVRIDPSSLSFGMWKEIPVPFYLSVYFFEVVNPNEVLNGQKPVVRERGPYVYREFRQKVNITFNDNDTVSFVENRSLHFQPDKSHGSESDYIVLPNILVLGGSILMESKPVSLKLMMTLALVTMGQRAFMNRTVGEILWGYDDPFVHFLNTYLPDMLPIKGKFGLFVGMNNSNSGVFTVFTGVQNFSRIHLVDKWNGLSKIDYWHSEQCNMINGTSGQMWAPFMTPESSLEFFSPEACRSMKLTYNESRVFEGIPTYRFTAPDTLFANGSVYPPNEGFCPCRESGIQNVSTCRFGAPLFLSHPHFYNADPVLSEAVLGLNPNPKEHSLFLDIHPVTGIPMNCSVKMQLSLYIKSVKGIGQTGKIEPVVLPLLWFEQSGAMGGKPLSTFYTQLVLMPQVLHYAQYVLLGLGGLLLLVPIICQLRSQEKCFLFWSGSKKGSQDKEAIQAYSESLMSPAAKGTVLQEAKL
CAL PDZ FP-2 = human CAL PDZ-peptide interaction inhibition; purified CAL PDZ, TMR-peptide fluorescence polarization, 1 h; inhibition, % at 20 µM; 330,000 tested, 0.02% active; AID 504414;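 active = highest replicate inhibition of at least 40%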;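 note: plate controls were DMSO neutral control wells for no effect and unlabeled competitor peptide control wells for full effect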
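material = purified tagged CAL PDZ domain construct (CerCALP) | compound dosing = 20 µM, one dose | times = 1 h at RT | measured by = fluorescence polarization from S- and P-plane intensities, G-factor corrected | read-out = inhibition from polarization loss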
miR-122 sensor = blocks miR-122 activity in Huh7 sensor cells; AID 602342; activation (reporter increase), % at 12.5 µM; Huh7 miR-122 Renilla luciferase sensor, 48 h; neutral wells = 0, positive control = 100; 340,000 tested, 0.3% active;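 active = mean replicate activation score at least 90 and every replicate individually at or above 90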;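 note: higher luciferase means less miR-122 activity so hits act as miR-122 inhibitors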
ARNT Alpha ctr-1 = counter-screen for ARNT/TACC3 inhibitors: AlphaScreen artifacts | shares compounds with ARNT TACC3 PPI | His-ARNT PASB-GST AlphaScreen artifact counter-screen, luminescence | AC50, µM (doses to about 68 µM), without a hit: at the top dose activity change, negative = signal decrease | 1,200 tested, 50% active | AID 651705;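 active = every separate test run was called active for a drop in luminescence, with AC50 within twice the top valid dose, actives reach about 71 µM in these data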
ARNT Alpha ctr-2 = produces AlphaScreen artifacts in ARNT-TACC3 counter-screen; 45 tested, 70% active; AID 720564; Dual-tagged His-ARNT PASB-GST AlphaScreen artifact counter-screen; AC50, µM; shares compounds with ARNT TACC3 PPI;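 active = luminescence drop, with half-maximal potency fitted within twice the sample's top valid dose, cut at about 70 µM in these data; inactive = the rest, including signal moving the wrong way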
An asterisk follows results filed as active; . = no result given; [ ] = dose if it differs, or a comment. Hits are enriched below; roughly 2.1% of the tested compounds scored in any of these assays.

SMILES	ARNT TACC3 PPI	SR-BI DiI-HDL act	CAL PDZ FP-1	SR-BI DiI inh	CAL PDZ FP-2	miR-122 sensor	ARNT Alpha ctr-1	others
COc1ccc([N+](=O)[O-])cc1/C=N/NC(=O)CNC(=O)c1cccc(F)c1	51*	7	-6	-7	-3	-5	-12%
O=C(Nc1ccc(F)cc1)N[C@H]1CC[C@H](CCNS(=O)(=O)c2ccccc2F)O[C@@H]1CO	4	.	.	.	.	.	.
CCN(CC)c1ccc(C(=C2C=CC(=[N+](CC)CC)C=C2)c2ccc(N(CC)CC)cc2)cc1	50*	-89	12	89*	12	-38	0.7µM*
CCOC(=O)c1cnc(Nc2nc3ccccc3o2)nc1CN1CCN(C)CC1	55*	-11	1	11	-4	5	41µM*
COc1ccc(-c2nc(-c3ccccn3)nc(N3CCN(C)CC3)c2C#N)cc1	19	-6	-1	6	-1	0	.
COc1ccc(-c2ccc3c(c2)[C@@H]2[C@@H](CCN2S(=O)(=O)c2ccccc2F)[C@@H](CO)N3)cc1	-4	.	.	.	.	-8[16.7 µM]	.
CCCN1C[C@@H](C)[C@H](OC)CN(C)C(=O)c2cc(NC(=O)Nc3ccccc3F)ccc2OC[C@H]1C	-5	.	.	.	.	.	.
CC(=O)c1cccc(NC(=O)N2CCCC2C(=O)NCc2ccccc2)c1 (stereo not drawn)	21*	23	2	-23	-2	4	7%
Cn1c(=O)c2c(nc(N3CCOCC3)n2C)n(C)c1=O	-4	49	-2	-49	0	-2	.
COCCn1c(C)cc(C(=O)COC(=O)c2ccc([N+](=O)[O-])o2)c1C	52*	-27	.	27	1	-2	-16%
O=C(NCCSc1ccccn1)c1ccc(Cl)cc1	14	2	1	-2	0	3	.
Cc1nnc(NC(=O)c2ccc(S(=O)(=O)N3CCCCC3)cc2)o1	.	.	.	.	.	.	.	ARNT Alpha ctr-2=>136
CCOc1ccccc1C(=O)Nc1ccccc1C(N)=O	-3	-34	-2	34	-2	0	.
COC(=O)c1ccc2[nH]c3c(c2c1)CC(C)CC3 (stereo not drawn)	21*	-46	-4	46	-2	14	-30%
OC[C@@H]1[C@H]2c3ccccc3OC1(CO)N=C1SCc3ccccc3CN12	-6	.	.	.	.	.	.
COc1ccc(NC(=O)CSc2n[nH]c(-c3ccccn3)n2)cc1	58*	.	0	.	-1	3	6.9µM*
Oc1ccccc1C(Nc1nccs1)c1ccc2cccnc2c1O (stereo not drawn)	61*	.	-5	.	0	33	12µM*
O=C(C[C@@H]1CC[C@@H]2[C@H](COC[C@H](O)CN2C(=O)Cc2ccccc2)O1)NC1CCCC1	-3	.	.	.	.	1[16.7 µM]	.
CC(=O)c1cccc(-c2ccc3c(=O)[nH]c(Nc4ccccc4)cc3c2)c1	33*	-50	-5	50	1	3	-21%
COc1ccc(S(=O)(=O)Nc2ccccc2C(=O)Nc2nc(-c3ccc(F)cc3)cs2)cc1OC	-7	-45	-4	45	0	.	.
CN1CCN(c2nc(-c3ccccn3)nnc2-c2ccccc2)CC1	.	.	.	.	.	.	0.55µM*
O=C(c1cc(-c2ccccc2)on1)N1CCC(N2CCCC2)CC1	.	.	.	.	.	.	0%[38 µM]
COc1ccccc1N1CCN(C(=O)c2c(-c3c(F)cccc3Cl)noc2C)CC1	1	12	0	-12	0	1	.
COc1ccc(C(=O)Nc2ccc(/C(C)=N/NC(=O)c3ccncc3)cc2)cc1	-2	-46	-5	46	-1	4	.
O=C1C2C3C=CC(C3)C2C(=O)N1c1ccc2ccccc2n1 (stereo not drawn)	-3	2	-1	-2	.	-5	.
O=C(N/N=C/c1cc(Br)ccc1OC(=O)c1ccc(Br)cc1)c1ccncc1	61*	-96	-6	96*	-4	1	56µM*
Oc1ccc(CN2CCN(Cc3ccccc3)CC2)c2cccnc12	65*	-19	-2	19	-3	-16	6µM*
